Compound activity: PubChem BioAssay, several laboratories
M1 antag = blocks the rat M1 muscarinic receptor response to acetylcholine. CHO-M1 cells, Fluo-4 calcium, ACh EC80 antagonist mode; hits give low values. P08482. 3.4% of 64,000 active. B-score at 10 µM. AID 628;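 active = calcium fluorescence response, raw or row-and-column corrected B-score, differing from the plate sample mean either way at a set confidence level, mostly lower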
AP ELISA ortho = orthogonal test for alternative complement pathway inhibitors | Human serum alternative complement pathway, LPS-coated ELISA, C3 deposition; tested in compound mixtures | inhibition, % at 5 µM | 0.08% of 62,000 active | AID 1235;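 active = inhibition above 30% in each of the two pooled mixtures holding the compound, so the lower value exceeds 30%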;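 note: 0% = serum in Mg-EGTA without compound and 100% = EDTA serum blank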
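Test system: human serum complement alternative pathway, C3 deposition onto LPS / Medium: Mg2+-EGTA GVB++ buffer containing human serum at 1:15 dilution / Probe or stimulus: Plate-bound LPS / Times: 1 h at 37 °C / Signal: ELISA with HRP anti-human C3 antibody, TMB substrate, absorbance 450 nm / Measure: percent inhibition / Repeats: two pool placements per compound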
WNV protease inh = WNV NS2B-NS3 proteinase inhibition. P06935. WNV NS2B-NS3 protease, fluorogenic substrate Ex360/Em465; hits give low values. z-score (no concentration beside the values). 0.18% of 65,000 active. AID 577; in the data active = z-score below about -3
E coli WT exp = blocks growth of wild type E. coli BW25113; 0.15% of 98,000 active; growth inhibition, % at 100 µM; OD600 absorbance;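 active = growth inhibition above about 50% at one test dose, limit read from the data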;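 note: growth measured after 20 h incubation at 37 °C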
M1 ag = activates the M1 muscarinic receptor; CHO-M1 cells, Fluo-4 calcium fluorescence, agonist mode; hits give high values; B-score at 10 µM; 3% of 64,000 active; AID 626;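 active = fluorescence rise, raw or as B-score row- and column-corrected plate score, outside the 99.7% band of its plate's samples, either direction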
tolC growth inh = blocks growth of E. coli BW25113 tolC mutant | 2.2% of 65,000 active | OD615 | growth inhibition, % at 10 µM (by protocol);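 active = growth inhibition at or above a cutoff equal to the mean over every tested compound plus 3 SD, cut at about 60% in these data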;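 note: growth measured after 20 h incubation at 37 °C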
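Material: E. coli BW25113 ΔtolC::kan, tolC deletion mutant strain. Measure: percent growth inhibition. Schedule: 37 °C, 20 h exposure. Doses: single-point testing at 10 µM. Signal: A615 absorbance measurement. Buffer or medium: kanamycin-containing LB broth (50 µg/mL).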
M1 agonist conf = confirmation of rat M1 muscarinic receptor agonists; shares compounds with M1 ag; CHO-M1 cells, Fluo-4 calcium fluorescence, agonist mode; actives lie on both sides; AID 1488; 19% of 1,700 active; fluorescence change (max-min) at 10 µM;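 active = fluorescence change differs from the solvent-only DMSO control mean at a set confidence level in both duplicate runs; inconclusive = differs from solvent-only control mean in just one of two runs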;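 note: an EC20 dose of acetylcholine follows compound addition during the same imaging run; raw fluorescence intensity difference in instrument units with no normalization to controls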
M4 ag counter = activates rat M4 receptor in counter-screen for M1 agonists | fluorescence change (max-min) at 10 µM | shares compounds with M1 ag | CHO M4/Gqi5 cells, Fluo-4 calcium fluorescence, agonist mode; actives lie on both sides | AID 1741 | 9% of 1,700 active;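 active = fluorescence change differing from the plate's solvent-only control wells at 99.7% confidence in both duplicates, whether higher or lower; inconclusive = differs from solvent controls in only one of two duplicates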
Target sequence (P08485 whole entry, looked up): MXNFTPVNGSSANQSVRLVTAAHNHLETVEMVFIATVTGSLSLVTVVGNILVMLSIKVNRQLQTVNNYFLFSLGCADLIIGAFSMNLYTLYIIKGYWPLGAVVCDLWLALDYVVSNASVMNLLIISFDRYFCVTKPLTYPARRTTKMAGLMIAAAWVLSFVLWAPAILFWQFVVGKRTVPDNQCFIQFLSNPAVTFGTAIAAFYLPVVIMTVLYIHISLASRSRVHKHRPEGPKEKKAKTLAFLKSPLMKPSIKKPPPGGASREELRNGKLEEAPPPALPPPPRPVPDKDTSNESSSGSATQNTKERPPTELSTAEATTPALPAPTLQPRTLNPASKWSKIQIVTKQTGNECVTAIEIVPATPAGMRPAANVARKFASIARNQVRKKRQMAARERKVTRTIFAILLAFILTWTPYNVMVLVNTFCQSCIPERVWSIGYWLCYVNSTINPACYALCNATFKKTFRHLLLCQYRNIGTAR
The depositor's hits bear a star; ? = inconclusive; . = not tested or not shown. Most compounds without a hit are left out; they make up all but 5.2% or so of the library.

SMILES	M1 antag	AP ELISA ortho	WNV protease inh	E coli WT exp	M1 ag	tolC growth inh	M1 agonist conf	M4 ag counter
CCOC(=O)c1c(C)sc2c1N(C(=O)CN1CCOCC1)c1cc(Cl)ccc1S2	.	.	.	-10	.	.	.	.
Cc1nc2ccccc2c2oc(C(=O)N3CCN(C4CCCCC4)CC3)cc12	-3.2*	17	0.41	10	2.4*	-3	?	-43
N#C/C(C(=O)NCc1ccco1)=C1/SC(Cc2ccc(F)cc2)C(=O)N1c1ccccc1 (stereo not given)	0.19	-2	-0.48	-7	2.4*	10	-21	?
CCS(=O)(=O)NCC(c1cccnc1)N1CCN(c2ccc(F)cc2)CC1 (stereo not given)	-0.55	15	-0.28	9	5.1*	-12	-11	-28
CC(NCc1ccc(N(C)C)cc1)C1CC2CCC1C2 (stereo not given)	.	.	.	26	.	.	.	.
NC(=O)c1ccsc1NC(=O)c1ccc(S(=O)(=O)N2CCCCC2)cc1	-0.54	-4	0.12	-8	3.1*	32	?	-33
C=C(C)Cn1c(=O)c2c(nc3n2CCN3c2cccc(Cl)c2C)n(C)c1=O	-1.6	-6	-0.16	.	3*	14	-12	-32
CCOc1ccc(NC(=O)c2oc3ccccc3c2NC(=O)C(C)C)cc1	0.0028	6	1	.	-0.31	-12	.	.
N#Cc1nc(Cc2cccc3ccccc23)oc1NCCCN1CCOCC1	-0.6	3	-1.4	26	-0.18	37	.	.
CCc1c(C)nc2ncnn2c1NCCc1ccc(OC)cc1	-2.8*	-13	0.49	4	4.8*	-4	-9.3	?
CCOc1cccc(C2C(C(=O)c3ccc(C)o3)=C(O)C(=O)N2c2nccs2)c1 (stereo not given)	0.27	5	-0.3	5	55*	18	822*	125*
CCOC(=O)c1cc2sccc2n1CC(=O)N1CCCC1	-1.2	-6	1.2	1	0.019	-8	.	.
Brc1ccc(-c2noc(COc3ccc4c(c3)CCC4)n2)o1	0.34	15	-0.27	6	0.49	52	.	.
COc1ccc(OC)c(N=C2C(=O)Nc3ccccc32)c1	0.34	2	-1.1	3	-0.46	-13	.	.
O=C(CS(=O)(=O)Cc1ccccc1)N1CCc2ccccc21	-0.13	11	-0.02	8	23*	-5	-9.2	-29
CC1(C)Cc2ccccc2-c2nnc(SCC(=O)Nc3nc4ccccc4s3)n21	0.056	5	-0.2	-1	0.045	10	.	.
CC1(C)CC(=O)c2c(n(-c3cccc4ccccc34)ccc2=O)C1	.	.	.	8	.	.	.	.
Cc1cccc(C)c1N1C(=O)c2ccccc2C1=O	-0.27	18	-0.47	6	1.7	18	.	.
CCCNC(=O)CN(CCc1ccccc1)S(C)(=O)=O	.	.	.	-3	.	.	.	.
Cc1sc2ncnc(Sc3nnc4sc5ccccc5n34)c2c1C	-0.23	12	3	.	-0.41	24	.	.
COc1ccc(C2C(C(=O)NC(C)C)c3ccccc3C(=O)N2C)cc1OC (stereo not given)	1.4	9	-0.02	-1	3.4*	-11	-12	-24
CCOC(=O)c1sc2nc(CC(=O)OC)nc(NCc3ccc(F)cc3)c2c1C	.	.	.	-9	.	.	.	.
O=C1CC(c2cccc(Br)c2)c2cc3c(cc2N1)CCC3 (stereo not given)	.	.	.	-2	.	.	.	.
CSc1ccc(C2C(C#N)=C(N)Oc3c2ccc(=O)c2c(C)oc(C)c32)cc1 (stereo not given)	0.55	4	0.09	-3	7.2*	10	15	-18
C=CCn1c(=O)/c(=C/c2cc(OC)c(OC)c(OC)c2)s/c1=C(/C#N)c1nc2ccccc2n1C	-0.84	6	1.1	-8	77*	2	?	118
SMILES	M1 antag	AP ELISA ortho	WNV protease inh	E coli WT exp	M1 ag	tolC growth inh	M1 agonist conf	M4 ag counter
N=c1n(CCN2CCOCC2)c2ccccc2n1Cc1ccccc1Br	-0.41	1	1.2	-1	-0.82	-2	.	.
Cc1cc2c(=O)n(CC(=O)N3CCN(c4ccc(F)cc4)CC3)cnc2s1	-0.1	19	-0.11	-7	-0.5	-20	.	.
C/C(N)=C(/C#N)C(=O)CSc1nc2cc(Cl)ccc2s1	0.38	5	0.5	-2	5.1*	21	-8.7	-26
Cc1cc(-c2ccccc2)nc2cc(C(=O)NCCCn3ccnc3)nn12	-0.89	7	-0.19	6	0.62	-10	.	.
CCCCOc1ccc(S(=O)(=O)Nc2cccnc2)cc1	-1.5	11	-0.67	-13	4.9*	13	-1.3	?
CC(C)C(O)(C#CCN1CCCC1)c1ccccc1 (stereo not given)	.	.	.	13	.	.	.	.
CCN=C(Nc1cccc(F)c1)SC1CC(=O)N(c2ccc(OC)cc2)C1=O (stereo not given)	-2.2	6	-0.7	-3	4.8*	-2	-14	-28
CCCC(C)NS(=O)(=O)c1ccc(OC)c(C)c1 (stereo not given)	.	.	.	3	.	.	.	.
CCCCn1c(=NC(=O)c2cccnc2)c(C(=O)OCC)cc2c(=O)n3ccccc3nc21	-0.36	18	.	-9	8.8*	3	-33*	?
N#Cc1cccc(NC(=O)N2CCC(c3nc4c(nnn4Cc4cccc(Cl)c4)c(=O)[nH]3)CC2)c1	-0.36	2	-0.96	-10	-0.46	-9	.	.
CC(=O)Nc1c(C(=O)N2CCN(c3ncccn3)CC2)cnn1-c1ccccc1Cl	-0.33	1	-1.7	.	-0.09	-12	.	.
Cc1cc(NC(=O)CSc2nnc(Cc3ccccc3)o2)no1	1.1	-13	2.4	-5	0.49	-2	.	.
CCOC(=O)C1CCN(c2c(N3CCCC(C(=O)OCC)C3)c(=O)c2=O)CC1 (stereo not given)	-0.13	-7	0.66	0	27*	-11	38	?
CCc1c(C)nc(Nc2nc(C)c3cc(OC)ccc3n2)[nH]c1=O	-0.38	22	0.51	-6	4.1*	33	-22	-20
Cc1ccc(-c2noc(CCC(=O)Nc3cccc(C#N)c3)n2)cc1	-1.2	0	-0.83	-5	3.5*	45	-9.5	-17
Cc1ccc(Cn2ccc(NC(=O)c3cc(-c4ccc(Cl)cc4)on3)n2)cc1	0.024	12	-0.61	-3	-0.47	-22	.	.
CCOC(=O)c1cc2c(=O)n3cccc(C)c3nc2n(CCCOC)c1=NC(=O)c1cccnc1	-1.3	6	-0.46	-2	2.4*	10	-23	-27
Cc1cccc(NC(=O)CCN2CCN(C/C=C/c3ccccc3)CC2)c1	-0.93	27	-0.33	-4	-1.2	8	.	.
